Assay results: ChEMBL document CHEMBL4007483, “Design, synthesis and potent cytotoxic activity of novel 7-(N-[(substituted-sulfonyl)piperazinyl]-methyl)-camptothecin derivatives” (Bioorg Med Chem Lett, 2017)

Legend:
Format in all cases: functional, cell-based
KB = assay: Cytotoxicity against human KB cells after 72 hrs by sulforhodamine B assay
Method in brief: (§1)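 Cells seeded at 3–5 × 10^3 per well in RPMI-1640 with 10% FBS containing graded sample concentrations, exposed 72 h. Attached cells fixed with cold 50% trichloroacetic acid 30 min, stained with 0.04% SRB 30 min. Bound dye solubilized in 10 mM Tris-base, absorbance read at 515 nm; IC50 from concentration series.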

MDA-MB-231 = assay: Cytotoxicity against human MDA-MB-231 cells after 72 hrs by sulforhodamine B assay; details: MDA-MB-231, 72 h; method in brief: as §1
MCF7 = assay: Cytotoxicity against human MCF7 cells after 72 hrs by sulforhodamine B assay; details: MCF7, 72 h; method in brief: as §1
[1] = Cytotoxicity against human KBVIN cells after 72 hrs by sulforhodamine B assay; method in brief: as §1
A549 = assay: Cytotoxicity against human A549 cells after 72 hrs by sulforhodamine B assay; details: A549, 72 h; method in brief: as §1

SMILES | IC50 (KB) [nM] | IC50 (MDA-MB-231) [nM] | IC50 (MCF7) [nM] | IC50 [1] [nM] | IC50 (A549) [nM]
CC[C@@]1(O)C(=O)OCc2c1cc1n(c2=O)Cc2c-1nc1ccccc1c2CN1CCN(S(=O)(=O)c2ccc(C)cc2)CC1 | 84.5 | 84.2 | 18.2 | 34.6 | 0.89
CC[C@@]1(O)C(=O)OCc2c1cc1n(c2=O)Cc2c-1nc1ccccc1c2CN1CCN(S(=O)(=O)c2cc(OC)cc(OC)c2)CC1 | 2.9 | 6.4 | 34 | 1.2 | 1.42
CC[C@@]1(O)C(=O)OCc2c1cc1n(c2=O)Cc2c-1nc1ccccc1c2CN1CCN(S(=O)(=O)c2cc(F)cc(F)c2)CC1 | 21 | 82.6 | 56.3 | 266 | 0.7
CC[C@@]1(O)C(=O)OCc2c1cc1n(c2=O)Cc2c-1nc1ccccc1c2CN1CCN(S(=O)(=O)Cc2ccccc2)CC1 | 195 | 552 | 362 | 416 | 27.4
CC[C@@]1(O)C(=O)OCc2c1cc1n(c2=O)Cc2cc3ccccc3nc2-1 [CAMPTOTHECIN] | 50 | 307 | 87.5 | 15.7 | 8.63
CC[C@@]1(O)C(=O)OCc2c1cc1n(c2=O)Cc2c-1nc1ccccc1c2CN1CCN(S(=O)(=O)c2ccc(C(C)C)cc2)CC1 | 15.9 | 122 | 67.6 | 81.4 | 4.37
CC[C@@]1(O)C(=O)OCc2c1cc1n(c2=O)Cc2c-1nc1ccccc1c2CN1CCN(S(=O)(=O)c2ccc(OC)cc2)CC1 | 20.7 | 124 | 70.9 | 142 | 5.36
CC[C@@]1(O)C(=O)OCc2c1cc1n(c2=O)Cc2c-1nc1ccccc1c2CN1CCN(S(=O)(=O)c2cccs2)CC1 | 71.3 | 30.5 | 8 | 57.5 | 0.21
CC[C@@]1(O)C(=O)OCc2c1cc1n(c2=O)Cc2c-1nc1ccccc1c2CN1CCN(S(=O)(=O)c2ccc3ccccc3c2)CC1 | 44.2 | 113 | 81.3 | 165 | 13
CC[C@@]1(O)C(=O)OCc2c1cc1n(c2=O)Cc2c-1nc1ccccc1c2CN1CCN(S(=O)(=O)c2ccc(Cl)cc2)CC1 | 96.9 | 75.4 | 34.5 | 20.2 | 6.92
CCc1ccc(S(=O)(=O)N2CCN(Cc3c4c(nc5ccccc35)-c3cc5c(c(=O)n3C4)COC(=O)[C@]5(O)CC)CC2)cc1 | 10.9 | 105 | 61.8 | 126 | 0.65
CCc1c2c(nc3ccc(OC(=O)N4CCC(N5CCCCC5)CC4)cc13)-c1cc3c(c(=O)n1C2)COC(=O)[C@]3(O)CC [IRINOTECAN] | – | – | – | > 20000 | –
CC[C@@]1(O)C(=O)OCc2c1cc1n(c2=O)Cc2cc3c(CN(C)C)c(O)ccc3nc2-1 [TOPOTECAN] | – | – | – | 287 | –
CC[C@@]1(O)C(=O)OCc2c1cc1n(c2=O)Cc2c-1nc1ccccc1c2CN1CCN(S(=O)(=O)c2ccc([N+](=O)[O-])cc2)CC1 | 55.5 | 350 | 96.2 | 481 | 29.7
CC[C@@]1(O)C(=O)OCc2c1cc1n(c2=O)Cc2c-1nc1ccccc1c2CN1CCN(S(=O)(=O)c2ccccc2)CC1 | 2 | 46.4 | 4.9 | 70.4 | 0.25
CC[C@@]1(O)C(=O)OCc2c1cc1n(c2=O)Cc2c-1nc1ccccc1c2CN1CCN(S(=O)(=O)c2cccnc2)CC1 | 67.8 | 106 | 61 | 327 | 21.9
CCCCS(=O)(=O)N1CCN(Cc2c3c(nc4ccccc24)-c2cc4c(c(=O)n2C3)COC(=O)[C@]4(O)CC)CC1 | 8.5 | 134 | 74.9 | 203 | 4.01
CC[C@@]1(O)C(=O)OCc2c1cc1n(c2=O)Cc2c-1nc1ccccc1c2CN1CCN(S(=O)(=O)N(C)C)CC1 | 78.6 | 336 | 71.5 | 141 | 7.22
CC[C@@]1(O)C(=O)OCc2c1cc1n(c2=O)Cc2c-1nc1ccccc1c2CN1CCN(S(=O)(=O)c2ccc(F)cc2)CC1 | 76.3 | 62.8 | 37.6 | 25.7 | 0.5
